Reference: ChEMBL document CHEMBL1143390 (Bioorg Med Chem, 2009)

How the values were obtained:
[1] = Chemical stability in Tris-HCl buffer assessed as hydrolysis half life at pH 8 in presence of porcine esterase; assay type: physicochemical; conditions: pig, isolated protein
In short: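 Prodrug at 1.4 mM final in pH 8.0 Tris-HCl with 5% DMSO and 20 μg/mL porcine esterase, incubated at 37 ± 0.5 °C. Aliquots quenched in ice-cold methanol/acetonitrile 1/1, filtered and analysed by HPLC. Enzyme activity checked with ethyl butyrate substrate.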

[2] = Chemical stability in phosphate buffer assessed as hydrolysis half life at pH 7.4; assay type: physicochemical
In short: (§1)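 Prodrug, 1 mM in DMSO, diluted into 10 mM phosphate buffer at pH 2.0 or 7.4, ionic strength 0.1 set with NaCl, final 5% DMSO. Held at 37 ± 0.5 °C in screw-capped vials. Samples drawn over time, filtered and analysed by HPLC. Half-life from linear regression of a pseudo-first-order plot.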

CCRF-CEM = experiment: Cytotoxicity against human CEM cells after 3 days by MTT assay; assay type: cell-based; conditions: 72 h
In short: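 CEM T-lymphoblastoid cells in log phase, seeded at 2.5×10^3 cells/well with 10-fold serial dilutions of drug. Incubated 3 days at 37 °C in humidified 5% CO2-air. MTT dye added overnight, then solubilization for 5 h and read at 570 nm. IC50 from the concentration-response curve by the median effect method.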

[3] = Chemical stability in phosphate buffer assessed as hydrolysis half life at pH 2.0; assay type: physicochemical; in short: as §1
Vero = experiment: Cytotoxicity against african green monkey Vero cells after 2 days by MTT assay; conditions: Chlorocebus sabaeus, 48 h
PBMC = experiment: Cytotoxicity against human PBM cells after 4 days by MTT assay; conditions: 96 h
[4] = test system: Human immunodeficiency virus 1; experiment: Antiviral activity against HIV1 LAI infected in PBM cells; conditions: Human immunodeficiency virus 1, LAI, PBMC

t1/2 [1] [h] | t1/2 [2] [h] | t1/2 [3] [h] | EC50 [4] [µM] | EC90 [4] [µM] | Structure (SMILES) | IC50 (CCRF-CEM) [µM] | IC50 (Vero) [µM] | IC50 (PBMC) [µM]
0.207 | 22 | 8.67 | 2.5 | 8.4 | Cc1cn([C@H]2CO[C@@H](COC(=O)CN)O2)c(=O)[nH]c1=O.Cl | > 100 | > 100 | > 100
0.288 | 46.67 | 20 | 4.7 | 15.1 | Cc1cn([C@H]2CO[C@@H](COC(=O)C3CC3)O2)c(=O)[nH]c1=O | > 100 | > 100 | > 100
0.323 | 30 | 12.2 | 0.98 | 6.5 | Cc1cn([C@H]2CO[C@@H](COC(=O)[C@H](N)C(C)C)O2)c(=O)[nH]c1=O.Cl | > 100 | > 100 | > 100
0.483 | 54.17 | 30 | 0.6 | 4.3 | CCCCCCCC(=O)OC[C@@H]1OC[C@H](n2cc(C)c(=O)[nH]c2=O)O1 | > 100 | > 100 | > 100
0.293 |  |  | 1.4 | 9.7 | Cc1cn([C@H]2CO[C@@H](COCOC(=O)C(C)(C)C)O2)c(=O)[nH]c1=O | > 100 | > 100 | > 100
0.315 | 36.67 | 16 | 0.56 | 4.9 | Cc1cn([C@H]2CO[C@@H](COC(=O)[C@@H](N)C(C)C)O2)c(=O)[nH]c1=O.Cl | > 100 | > 100 | > 100
0.283 | 46.33 | 21.67 | 1.3 | 14.5 | Cc1cn([C@H]2CO[C@@H](COC(=O)C(C)(C)C)O2)c(=O)[nH]c1=O | > 100 | 18.1 | > 100
0.297 | 7 | 5.33 | 1.7 | 8 | Cc1cn([C@H]2CO[C@@H](COC(=O)[C@@H](N)Cc3c[nH]c4ccccc34)O2)c(=O)[nH]c1=O.Cl | > 100 | > 100 | > 100
0.223 | 4 | 3.17 | 0.89 | 6.3 | Cc1cn([C@H]2CO[C@@H](COC(=O)[C@@H](N)CCC(=O)O)O2)c(=O)[nH]c1=O.Cl | > 100 | > 100 | > 100
0.298 | 35.83 | 14.5 | 3.3 | 12.4 | Cc1cn([C@H]2CO[C@@H](COC(=O)[C@@H](N)CC(C)C)O2)c(=O)[nH]c1=O.Cl | > 100 | > 100 | > 100
 |  |  |  | 0.04 | Cc1cn([C@H]2C[C@H](N=[N+]=[N-])[C@@H](CO)O2)c(=O)[nH]c1=O [ZIDOVUDINE] |  |  | > 100
0.292 | 34 | 13.3 | 3 | 9.9 | CC[C@H](C)[C@H](N)C(=O)OC[C@@H]1OC[C@H](n2cc(C)c(=O)[nH]c2=O)O1.Cl | > 100 | > 100 | > 100
0.232 | 26.67 | 14.5 | 0.98 | 8.3 | Cc1cn([C@H]2CO[C@@H](COC(=O)[C@H](C)N)O2)c(=O)[nH]c1=O.Cl | > 100 | > 100 | > 100
0.227 | 6.33 | 3.83 | 1.4 | 7.3 | Cc1cn([C@H]2CO[C@@H](COC(=O)[C@@H]3CCCN3)O2)c(=O)[nH]c1=O.Cl | > 100 | > 100 | > 100
0.243 | 17.83 | 9.17 | 0.88 | 4.4 | Cc1cn([C@H]2CO[C@@H](COC(=O)[C@@H](N)Cc3ccccc3)O2)c(=O)[nH]c1=O.Cl | > 100 | > 100 | > 100
0.683 |  |  | 0.4 | 3.2 | CCCCCCCCCCCC(=O)OC[C@@H]1OC[C@H](n2cc(C)c(=O)[nH]c2=O)O1 | > 100 | > 100 | > 100
0.8 |  |  | 23.5 | > 100 | CCCCCCCCCCCCCCCC(=O)OC[C@@H]1OC[C@H](n2cc(C)c(=O)[nH]c2=O)O1 | > 100 | 92.2 | > 100
0.223 | 31.17 | 15.3 | 2.2 | 7.6 | Cc1cn([C@H]2CO[C@@H](COC(=O)C(C)(C)N)O2)c(=O)[nH]c1=O.Cl | > 100 | > 100 | > 100
0.272 | 44.17 | 26.33 | 2.9 | 12.3 | CC(=O)OC[C@@H]1OC[C@H](n2cc(C)c(=O)[nH]c2=O)O1 | 99.4 | > 100 | > 100
0.308 | 53 | 26.67 | 0.4 | 2.5 | CCCCC(=O)OC[C@@H]1OC[C@H](n2cc(C)c(=O)[nH]c2=O)O1 | > 100 | 49 | > 100
0.26 | 15.7 | 7.17 | 1 | 5.2 | Cc1cn([C@H]2CO[C@@H](COC(=O)[C@H](N)Cc3ccccc3)O2)c(=O)[nH]c1=O.Cl | > 100 | > 100 | > 100
0.322 | 53.33 | 30.83 | 1.3 | 3.9 | Cc1cn([C@H]2CO[C@@H](COC(=O)C3CCCCC3)O2)c(=O)[nH]c1=O | > 100 | > 100 | > 100
